# Screening results from PubChem.
# MEKK2mut PB1 HTS = MEK5 binding signal on mutant MEKK2 PB1, primary screen, biochemical, multiplex bead flow cytometry, Alexa488-MEK5 | Alexa488-MEK5 binding to MEKK2 mutant | percent response, % at 10 µM | actives 0.35% (n = 290,000) | AID 1530, 2009; in the data active = percent response above about 24%, passing the limit was not always enough
# FID counter = compounds displacing fluorescent DNA intercalator, primary screen, artefact control for HCV NS3 helicase inhibitor project, biochemical, FID fluorescence. inhibition, % at 7.9 µM. AID 1845, 2009. DNA fluorescent intercalator displacement. actives 0.17% (n = 290,000); in the data active = inhibition above about 37%;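 note: 0% = vehicle and 100% = reference compound; higher means more ethidium bromide displaced from hairpin DNA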
# NS3 helicase inh = inhibitors of HCV NS3 helicase, primary screen, biochemical, Cy5 molecular beacon fluorescence; inhibition, % at 10.9 µM; AID 1800, 2009; actives 0.56% (n = 290,000); NS3 helicase DNA unwinding; Hepatitis C virus NS3 helicase;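 active = inhibition above the mean of all tested compounds plus 3 SD, set per campaign, cut at about 35% in these data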;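 note: 0% = DMSO wells and 100% = thioflavine S control wells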
#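 Assay system: hepatitis C virus NS3 helicase domain fragment enzyme. Also added: annealed dual-labelled DNA beacon duplex, ATP-started. Timing: 1 h reaction at 25 °C, ATP-initiated. Technique: Cy5 fluorescence at 0 and 60 min, beacon hairpin quenching. Evaluation: % inhibition of unwinding. Replication: one well per compound.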
# T cruzi repl = inhibitors of intracellular T. cruzi growth, primary screen, luminescence, NIH3T3 host cells; actives 1.4% (n = 300,000); AID 1885, 2009; inhibition, % (concentration not given with the values); T. cruzi beta-gal in NIH3T3, 90 h;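 active = mean inhibition across valid replicates above about 55%, limit read from the data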;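 note: signal also drops with host cell toxicity which is not excluded here; 0% = plate median of DMSO wells and 100% = zero luminescence signal; higher percent means less beta-gal luminescence so fewer parasites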
#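 System: Mouse NIH/3T3 fibroblasts infected with β-gal-expressing T. cruzi Tulahuen C4 | Quantity: NIH/3T3 cells, 5,000 per well | Reagent: 5000 reporter trypomastigotes per well | Dosing: Compound pinned at 50 nL/well, DMSO | Schedule: 3 h host attachment, then at least 90 h co-culture | Detection: GalScreen luminescence, 60 min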
# MEKK2 WT-MEK5 = modulators of MEK5 binding to wildtype MEKK2, primary screen, biochemical, multiplex bead flow cytometry, Alexa488-MEK5; Mitogen-activated protein kinase kinase kinase 2 (Homo sapiens), Q9Y2U5; Alexa488-MEK5 binding to MEKK2 WT; actives lie on both sides; binding response (% of control), % at 10 µM; actives 1.1% (n = 290,000); AID 1531, 2009; in the data active = binding response below about 67% or above about 130%
# MEKK3 PB1 HTS = modulators of MEKK3-MEK5 PB1 binding, primary screen, biochemical, wildtype MEKK3, multiplex bead flow cytometry, Alexa488-MEK5. Mitogen-activated protein kinase kinase kinase 3 (Homo sapiens), Q99759. bead-based flow cytometry, Alexa488-MEK5 binding to MEKK3; actives lie on both sides; 0 = blocked by unlabeled MEK5, 100 = vehicle. binding response (% of control), % at 10 µM. actives 1.4% (n = 290,000). AID 1529, 2009;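 active = binding response more than 3 SD above or below the average of its plate-row segment, actives on both sides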;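 note: Alexa488 bead fluorescence after subtracting the streptavidin-only scavenger bead signal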
# Target sequence (Q99759 whole entry, looked up): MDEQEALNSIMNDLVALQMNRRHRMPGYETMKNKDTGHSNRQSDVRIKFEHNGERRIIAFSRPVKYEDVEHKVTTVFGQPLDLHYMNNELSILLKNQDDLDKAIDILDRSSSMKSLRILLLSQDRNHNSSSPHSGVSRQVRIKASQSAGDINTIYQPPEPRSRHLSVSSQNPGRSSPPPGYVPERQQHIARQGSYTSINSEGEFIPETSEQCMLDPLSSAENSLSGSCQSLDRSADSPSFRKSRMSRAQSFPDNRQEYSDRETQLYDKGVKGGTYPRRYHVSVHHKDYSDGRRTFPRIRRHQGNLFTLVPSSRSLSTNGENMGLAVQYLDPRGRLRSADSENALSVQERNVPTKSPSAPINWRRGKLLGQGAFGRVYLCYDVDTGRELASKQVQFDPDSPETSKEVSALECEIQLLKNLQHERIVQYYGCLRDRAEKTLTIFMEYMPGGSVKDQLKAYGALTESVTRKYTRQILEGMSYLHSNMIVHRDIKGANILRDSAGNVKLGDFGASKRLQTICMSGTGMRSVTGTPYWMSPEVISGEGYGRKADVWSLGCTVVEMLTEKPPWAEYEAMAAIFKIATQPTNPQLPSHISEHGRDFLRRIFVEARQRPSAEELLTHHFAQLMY
# MEKK2wt confirm = modulators of MEK5 binding to wildtype MEKK2, confirmation, biochemical, single concentration, multiplex bead flow cytometry; actives 2.4% (n = 5,900); binding response (% of control), % at 10 µM; Alexa488-MEK5 binding to MEKK2 WT; actives lie on both sides; shares compounds with MEKK3 PB1 HTS; AID 1892, 2009; in the data active = binding response below about 16% or above about 210%; inactive = in between
# MEKK2mut confirm = mutant MEKK2 PB1-MEK5 binding signal retest – biochemical, single concentration, multiplex bead flow cytometry, confirmation. shares compounds with MEKK3 PB1 HTS. Alexa488-MEK5 binding to MEKK2 mutant. percent response, % at 10 µM. actives 2% (n = 5,900); in the data active = percent response mostly above about 71%, no sharp cut-off; inactive = mostly below about 38%;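 note: higher means compound restores mutant binding toward wildtype level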
# MEKK3-MEK5 inh = MEKK3 wild-type PB1 binding to MEK5, inhibitors, confirmation, biochemical, bead multiplex flow cytometry, single concentration, wildtype. shares compounds with MEKK3 PB1 HTS. Alexa488-MEK5 binding to MEKK3; active compounds read low. binding response (% of control), % at 10 µM. actives 1.8% (n = 5,900). AID 1894, 2009;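 active = binding response below 72% of control, or above a set upper limit, though filed actives all read lower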;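 note: 100% = DMSO only wells and 0% = binding blocked by excess unlabeled MEK5; lower values mean stronger disruption of MEK5 binding to MEKK3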
# * = called active by the depositor; x = no result shown; + = active, no number; [ ] = dose if it differs, or a comment. Rows were chosen to be rich in hits. Some 4.1% of all compounds tested hit in one or more screens of this group.
SMILES,MEKK2mut PB1 HTS,FID counter,NS3 helicase inh,T cruzi repl,MEKK2 WT-MEK5,MEKK3 PB1 HTS,MEKK2wt confirm,MEKK2mut confirm,MEKK3-MEK5 inh
Cc1ccc(C(=O)C[n+]2cc(Br)cc(Br)c2)cc1[N+](=O)[O-],51.0*,0.6,7.3,-4.7,101.0,104.0,111.0,2.0,98.0
Cn1c(SCC(=O)N2CCN(S(=O)(=O)c3ccc(Cl)cc3)CC2)nc2ccccc21,8.0,-26.0,-0.3,-0.6,129.0,133.0*,102.0,6.0,103.0
CN(C)S(=O)(=O)c1cccc(NC(=O)C2Cc3ccccc3CN2C(=O)c2ccco2)c1 (stereo unspecified),1.0,-27.2,29.2,7.5,94.0,101.0,x,x,x
COc1ccccc1CCNC(C)CCc1ccc(O)cc1 (stereo unspecified),10.0,4.8,9.7,9.1,109.0,106.0,x,x,x
CN(C)c1ccc(/C=C(\C#N)C(=O)Nc2nc3c(s2)CCN(Cc2ccccc2)C3)cc1,-22.0,-12.3,7.2,14.6,71.0*[inhibitor],97.0,98.0,7.0,106.0
CCOc1cc(S(=O)(=O)n2cnc(C)c2)ccc1Cl,2.0,-5.9,5.3,-1.3,123.0,148.0*,93.0,-2.0,101.0
Cc1ccc(NC(=O)C2C3CCC(O3)C2C(=O)O)cc1Cl (stereo unspecified),-61.0,-0.1,-14.4,-10.1,3.0*[inhibitor],2.0*[inhibitor],100.0,-5.0,99.0
COc1cccc(-c2nnc(-c3ccc(C(F)(F)F)cc3)o2)c1,-2.0,-8.8,-0.1,-5.5,96.0,112.0,x,x,x
CC1CCC(NC(=O)CCN2C(=O)C3C4C=CC(C4)C3C2=O)CC1 (stereo unspecified),-2.0,-7.9,2.1,-28.5,96.0,96.0,x,x,x
COc1ccc2c(C)c(C)c(=O)oc2c1OC,-26.0,0.0,-15.3,47.6,0.0*[inhibitor],2.0*[inhibitor],104.0,-1.0,101.0
O=C(OCC(=O)N1CCCCC1)c1cc2ccccc2cc1O,3.0,-13.2,2.9,-5.4,109.0,105.0,x,x,x
COc1cc(-n2c(=O)c3ccccc3n(Cc3ccccc3)c2=O)cc(OC)c1OC,8.0,-3.5,-15.5,5.2,127.0,134.0*,101.0,-3.0,101.0
O=C(Nc1ccc(NC(=O)c2ccco2)cc1)c1ccco1,0.0,-5.0,-4.5,-5.5,98.0,96.0,x,x,x
CCOC(=O)N1CCC(N(CCN(C)C)C(=S)Nc2cccc(C)c2)CC1,0.0,3.5,-2.9,-63.3,108.0,138.0*,105.0,0.0,103.0
COc1ccccc1CNC(=O)CSc1ccccc1,-2.0,-6.2,12.7,5.5,95.0,97.0,x,x,x
CCOC(=O)N1CCC(N(CCN(C)C)C(=S)Nc2cccc(SC)c2)CC1,-5.0,10.3,-11.9,-4.1,101.0,101.0,x,x,x
CN1CCN(Cc2nc3ccccc3c(=O)n2Cc2nc(-c3ccc4ccccc4c3)cs2)CC1,51.0*,22.8,-69.3,29.1,195.0*,108.0,153.0,25.0,104.0
CC1=C(C(=O)OC2CCCC2)C(c2coc3ccccc3c2=O)C2=C(CCCC2=O)N1 (stereo unspecified),0.0,-29.2,8.1,-3.0,117.0,133.0*,113.0,-3.0,87.0
O=C1c2nccnc2C(=O)N1c1ccc(F)cc1,0.0,0.3,3.4,x,112.0,130.0*,105.0,6.0,100.0
O=C(Nc1ccc(Cl)cc1)c1cc2c(cc1O)[nH]c1ccccc12,-7.0,19.5,6.1,-14.0,94.0,96.0,x,x,x
COc1ccc(OC)c(/C=C(\C)C(=O)c2c(C)cc(C)[nH]c2=O)c1,x,x,x,-2.3,x,x,x,x,x
CCCCCOP(=O)(c1ccccc1)c1ccccc1,13.0,-27.6,-10.1,4.8,108.0,104.0,x,x,x
CNS(=O)(=O)c1ccc(NCC2COc3ccccc3O2)c([N+](=O)[O-])c1 (stereo unspecified),-1.0,9.6,-6.5,13.0,103.0,133.0*,102.0,0.0,101.0
Cc1c(Cl)ccc2c(C(=O)NCCN3CCCCC3)cc(-c3ccccn3)nc12,23.0,21.9,-39.5,-6.9,166.0*,103.0,121.0,6.0,95.0
Cc1ccc(C(=O)COC(=O)CN2C(=O)C3C4CC(C(Br)C4Br)C3C2=O)cc1 (stereo unspecified),-5.0,-23.8,-19.7,-6.5,92.0,99.0,x,x,x
SMILES,MEKK2mut PB1 HTS,FID counter,NS3 helicase inh,T cruzi repl,MEKK2 WT-MEK5,MEKK3 PB1 HTS,MEKK2wt confirm,MEKK2mut confirm,MEKK3-MEK5 inh
Cc1onc(-c2ccccc2Cl)c1C(=O)NCc1ccc2c(c1)cc(C)n2C,-8.0,x,x,32.0,43.0*[inhibitor],59.0*[inhibitor],93.0,-3.0,99.0
COc1cccc(Nc2nc(-c3sc(NC(=O)c4ccccc4)nc3C)cs2)c1,15.0,2.9,-2.6,-11.8,143.0*,107.0,119.0,12.0,102.0
O=C(Nc1cccc(Cl)c1)c1cccc(Oc2ccc([N+](=O)[O-])cc2Cl)c1,9.0,10.3,-13.3,-11.7,17.0*[inhibitor],103.0,131.0,12.0,107.0
NS(=O)(=O)c1ccc(CCNCc2cc(Cl)ccc2OCc2ccccc2)cc1,6.0,28.1,-55.1,-8.6,144.0*,108.0,135.0,20.0,106.0
COc1ccccc1-n1c(SCC(=O)N2CCOCC2)nc2ccccc2c1=O,-7.0,-16.8,1.9,-4.0,95.0,99.0,x,x,x
N=c1n(Cc2ccc(Cl)cc2)c2ccccc2n1CC(O)COc1ccccc1 (stereo unspecified),3.0,42.6*,-44.3,37.5,142.0*,86.0,149.0,47.0,105.0
Clc1ccc2c(N/N=C/c3cccc(Br)c3)ccnc2c1,1.0,5.2,-24.1,51.1,121.0,88.0,x,x,x
Cn1c(C(=O)N2CCC(C(=O)NCc3ccccc3)CC2)cc2sccc21,0.0,-50.7,-2.2,14.4,103.0,100.0,x,x,x
